For one experiment, the target named is Carbonic anhydrase 9 (Homo sapiens, UniProt Q16790). Put plainly: Inhibition of human recombinant carbonic anhydrase 9 preincubated for 15 mins by stopped flow CO2 hydration method. An outline of the steps: (§1)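 Stopped-flow assay of CO2 hydration by in-house recombinant CA isoforms. Phenol red 0.2 mM read at 557 nm, in 20 mM Tris pH 8.3 with 20 mM Na2SO4 for constant ionic strength. CO2 1.7–17 mM; initial rates over 10–100 s, uncatalyzed rate subtracted. Inhibitor diluted in buffer down to 0.005 nM and preincubated with enzyme 15 min at room temperature. Ki by non-linear least squares with Cheng-Prusoff, mean of ≥3 determinations.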

The species named for experiment [1] is Homo sapiens. The experiment is described as follows: Selectivity ratio of Ki for human recombinant carbonic anhydrase 2 to Ki for human recombinant carbonic anhydrase 1.
For experiment [2], the species on record is Homo sapiens. The experiment is described as follows: Selectivity ratio of Ki for human recombinant carbonic anhydrase 2 to Ki for human recombinant carbonic anhydrase 12.
The target in the next experiment is Carbonic anhydrase 12 (Homo sapiens, UniProt O43570). The experiment is described as follows: Inhibition of human recombinant carbonic anhydrase 12 preincubated for 15 mins by stopped flow CO2 hydration method. An outline of the steps: as §1
Carbonic anhydrase 12, sequence (O43570 whole entry): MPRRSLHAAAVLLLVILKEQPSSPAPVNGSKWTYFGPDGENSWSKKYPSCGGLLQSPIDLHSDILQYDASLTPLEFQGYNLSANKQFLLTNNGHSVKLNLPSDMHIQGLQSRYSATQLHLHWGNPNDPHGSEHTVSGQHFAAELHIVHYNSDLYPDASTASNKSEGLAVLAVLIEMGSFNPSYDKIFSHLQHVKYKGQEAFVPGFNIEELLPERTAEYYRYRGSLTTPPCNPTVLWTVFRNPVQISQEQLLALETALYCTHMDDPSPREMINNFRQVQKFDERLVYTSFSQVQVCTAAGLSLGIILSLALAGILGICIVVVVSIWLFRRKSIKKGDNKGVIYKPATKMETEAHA
The target in another experiment is Carbonic anhydrase 1 (Homo sapiens, UniProt P00915). Put plainly: Inhibition of human recombinant carbonic anhydrase 1 preincubated for 15 mins by stopped flow CO2 hydration method. The procedure, abridged: as §1
Carbonic anhydrase 1, sequence (P00915 whole entry): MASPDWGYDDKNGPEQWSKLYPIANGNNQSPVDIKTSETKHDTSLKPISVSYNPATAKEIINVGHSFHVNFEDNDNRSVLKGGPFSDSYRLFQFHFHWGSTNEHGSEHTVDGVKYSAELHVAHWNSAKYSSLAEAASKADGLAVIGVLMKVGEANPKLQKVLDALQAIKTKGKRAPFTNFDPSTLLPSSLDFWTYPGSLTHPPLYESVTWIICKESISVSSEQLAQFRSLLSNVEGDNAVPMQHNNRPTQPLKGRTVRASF
A further experiment addresses Carbonic anhydrase 2 (Homo sapiens, UniProt P00918). The experiment is described as follows: Inhibition of human recombinant carbonic anhydrase 2 preincubated for 15 mins by stopped flow CO2 hydration method.
The species entered for experiment [3] is Homo sapiens. The experiment is described as follows: Selectivity ratio of Ki for human recombinant carbonic anhydrase 1 to Ki for human recombinant carbonic anhydrase 2.
The species named for experiment [4] is Homo sapiens. Put plainly: Selectivity ratio of Ki for human recombinant carbonic anhydrase 9 to Ki for human recombinant carbonic anhydrase 2.
The species entered for experiment [5] is Homo sapiens. Put plainly: Selectivity ratio of Ki for human recombinant carbonic anhydrase 12 to Ki for human recombinant carbonic anhydrase 2.

We go through 25 compounds from ChEMBL document CHEMBL3608251, “Probing the 'bipolar' nature of the carbonic anhydrase active site: aromatic sulfonamides containing 1,3-oxazol-5-yl moiety as picomolar inhibitors of cytosolic CA I and CA II isoforms” (Eur J Med Chem, 2015).

In general, Ki refers to the equilibrium dissociation constant of an inhibitor or competing ligand from its target. `Cc1ccc(-c2cnc(C3CCC3)o2)cc1S(N)(=O)=O`: the Ki was found to be 285 nM at Carbonic anhydrase 9, 1390 nM on Carbonic anhydrase 12, 231 nM on Carbonic anhydrase 1 and 283 nM at Carbonic anhydrase 2. Moreover, the Ratio Ki in the experiment listed under Homo sapiens [1] and in the experiment filed under Homo sapiens [2] was above 100000 throughout.

Take `Cc1ncc(-c2ccc(S(N)(=O)=O)s2)o1`: the Ki on Carbonic anhydrase 9 turned out to be 10.5 nM; on Carbonic anhydrase 12, 9.4 nM; at Carbonic anhydrase 1, 141 nM; on Carbonic anhydrase 2 it was 6.3 nM. Besides, in the experiment filed under Homo sapiens [1], the Ratio Ki turned out to be 1000.

On to `NS(=O)(=O)c1ccc(-c2cnc(C(=O)N3CCCC3)o2)cc1`, for which the Ki on Carbonic anhydrase 9 was 1.7 nM; at Carbonic anhydrase 12, 42.3 nM; at Carbonic anhydrase 1 it was 0.01 nM; at Carbonic anhydrase 2 it was 0.009 nM.

In the case of `NS(=O)(=O)c1ccc(-c2cnc(C(=O)N3CCOCC3)o2)cc1`, the Ki at Carbonic anhydrase 9 worked out at 1.6 nM; at Carbonic anhydrase 12 it was 6.9 nM; at Carbonic anhydrase 1, 0.01 nM; on Carbonic anhydrase 2, 0.008 nM.

Regarding `COc1ccc(-c2cnc(C3CCC3)o2)cc1S(N)(=O)=O`, the Ratio Ki in the experiment filed under Homo sapiens [1] and in the experiment listed under Homo sapiens [2] was above 100000 in each case. For the same compound, the Ki amounted to 62.8 nM on Carbonic anhydrase 12, 6110 nM on Carbonic anhydrase 1 and 58.2 nM at Carbonic anhydrase 2.

As to `NS(=O)(=O)c1cc(-c2cnc(C3CC3)o2)cs1`, the Ratio Ki in the experiment listed under Homo sapiens [1] came out at 1000. The Ki stood at 8.7 nM on Carbonic anhydrase 12, 22 nM at Carbonic anhydrase 1 and 2.5 nM at Carbonic anhydrase 2.

Consider `NS(=O)(=O)c1ccc(-c2cnc(C(=O)N3CCOCC3)o2)s1`, for which the Ki on Carbonic anhydrase 9 was found to be 36.4 nM; on Carbonic anhydrase 12, 30.3 nM; on Carbonic anhydrase 1 it was 22.5 nM.

With `NS(=O)(=O)c1ccc(-c2cnc(C(=O)N3CCCC3)o2)s1`, the Ki at Carbonic anhydrase 9 was 18.7 nM; at Carbonic anhydrase 12, 6.7 nM; at Carbonic anhydrase 1 it was 41.9 nM; at Carbonic anhydrase 2 it was 0.01 nM. For the same compound, the Ratio Ki in the experiment listed under Homo sapiens [1] stood at 1000.

Regarding `COc1ccc(-c2cnc(C(=O)N3CCCC3)o2)cc1S(N)(=O)=O`, the Ki at Carbonic anhydrase 9 was 4.1 nM; on Carbonic anhydrase 12 it was 8570 nM; on Carbonic anhydrase 1 it was above 10000 nM; at Carbonic anhydrase 2, 0.01 nM. Besides, the Ratio Ki in the experiment listed under Homo sapiens [1] and in the experiment filed under Homo sapiens [2] was above 100000 throughout.

As for `NS(=O)(=O)c1cc(-c2cnc(C(=O)N3CCCC3)o2)cs1`, the Ki on Carbonic anhydrase 9 stood at 15.2 nM; at Carbonic anhydrase 12, 64.4 nM; at Carbonic anhydrase 1, 79.9 nM; on Carbonic anhydrase 2, 0.02 nM. The Ratio Ki in the experiment listed under Homo sapiens [1] amounted to 1000.

Turning to `Cc1ncc(-c2csc(S(N)(=O)=O)c2)o1`, the Ki at Carbonic anhydrase 9 amounted to 26.3 nM; on Carbonic anhydrase 12, 3.6 nM; at Carbonic anhydrase 1 it was 0.05 nM; on Carbonic anhydrase 2, 0.01 nM. Besides, in the experiment listed under Homo sapiens [1], the Ratio Ki was found to be 1000.

As for `NS(=O)(=O)c1ccc(-c2cnc(C3CCC3)o2)s1`, the Ratio Ki in the experiment filed under Homo sapiens [1] was found to be 1000. In addition, the Ki is 5.1 nM at Carbonic anhydrase 12, 36.8 nM on Carbonic anhydrase 1 and 0.01 nM on Carbonic anhydrase 2.

On to `Cc1ccc(-c2cnc(C3CC3)o2)cc1S(N)(=O)=O`, for which the Ratio Ki in the experiment filed under Homo sapiens [1] and in the experiment listed under Homo sapiens [2] was above 100000 in each case. The values for the Ki at Carbonic anhydrase 12, on Carbonic anhydrase 1 and on Carbonic anhydrase 2 were 381 nM, 289 nM and 63.9 nM, respectively.

For `Cc1ncc(-c2ccc(S(N)(=O)=O)cc2)o1`, the inhibitory constant (Ki) at Carbonic anhydrase 9 turned out to be 23.1 nM; at Carbonic anhydrase 12, 8.5 nM; on Carbonic anhydrase 1, 96.3 nM.

Regarding `Cc1ccc(-c2cnc(C(=O)N3CCCC3)o2)cc1S(N)(=O)=O`, the Ki turned out to be 42.5 nM at Carbonic anhydrase 9, 2790 nM at Carbonic anhydrase 12, 8.5 nM on Carbonic anhydrase 1 and 0.01 nM at Carbonic anhydrase 2. Also, the Ratio Ki in the experiment listed under Homo sapiens [1] and in the experiment filed under Homo sapiens [2] was above 100000 in each case.

As for `COc1ccc(-c2cnc(C3CC3)o2)cc1S(N)(=O)=O`, the Ki on Carbonic anhydrase 9 was 438 nM; at Carbonic anhydrase 12 it was 7960 nM; at Carbonic anhydrase 1, above 10000 nM; on Carbonic anhydrase 2, 8860 nM. Also, the Ratio Ki in the experiment filed under Homo sapiens [1] and in the experiment listed under Homo sapiens [2] was above 100000 each time.

For the compound `COc1ccc(-c2cnc(C)o2)cc1S(N)(=O)=O`, the Ki at Carbonic anhydrase 9 is 276 nM; on Carbonic anhydrase 12, 3540 nM; at Carbonic anhydrase 1 it was above 10000 nM; at Carbonic anhydrase 2, 4420 nM. Besides, the Ratio Ki in the experiment filed under Homo sapiens [1] and in the experiment filed under Homo sapiens [2] was above 100000 each time.

With `COc1ccc(-c2cnc(C(=O)N3CCOCC3)o2)cc1S(N)(=O)=O`, the Ki on Carbonic anhydrase 9 is 4.5 nM; on Carbonic anhydrase 12 it was above 10000 nM; on Carbonic anhydrase 1, above 10000 nM; on Carbonic anhydrase 2 it was 0.05 nM. The Ratio Ki in the experiment listed under Homo sapiens [1] and in the experiment listed under Homo sapiens [2] was above 100000 in each case.

Regarding `NS(=O)(=O)c1ccc(-c2cnc(C3CC3)o2)s1`, the Ki turned out to be 122 nM on Carbonic anhydrase 9, 9.2 nM at Carbonic anhydrase 12, 130 nM on Carbonic anhydrase 1 and 4.8 nM at Carbonic anhydrase 2. For the same compound, the Ratio Ki in the experiment filed under Homo sapiens [1] was 1000.

With `NS(=O)(=O)c1ccc(-c2cnc(C3CCC3)o2)cc1`, the Ratio Ki in the experiment listed under Homo sapiens [3], in the experiment filed under Homo sapiens [4] and in the experiment filed under Homo sapiens [5] was 100 in each case. For the same compound, the Ki at Carbonic anhydrase 12 was determined as 8.7 nM; at Carbonic anhydrase 1 it was 55.3 nM; on Carbonic anhydrase 2, 0.02 nM.

For `Cc1ncc(-c2ccc(C)c(S(N)(=O)=O)c2)o1`, the Ki on Carbonic anhydrase 9 came out at 274 nM; on Carbonic anhydrase 12 it was 245 nM; at Carbonic anhydrase 1 it was 45.4 nM; at Carbonic anhydrase 2, 7.1 nM. Besides, the Ratio Ki in the experiment filed under Homo sapiens [1] and in the experiment listed under Homo sapiens [2] was above 100000 each time.

On to `NS(=O)(=O)c1ccc(-c2cnc(C3CC3)o2)cc1`, for which the Ki at Carbonic anhydrase 9 is 3.2 nM; at Carbonic anhydrase 12 it was 6.2 nM; on Carbonic anhydrase 1 it was 4.8 nM; at Carbonic anhydrase 2 it was 0.01 nM. In addition, the Ratio Ki in the experiment filed under Homo sapiens [3], in the experiment filed under Homo sapiens [4] and in the experiment filed under Homo sapiens [5] was 100 throughout.

Consider `NS(=O)(=O)c1cc(-c2cnc(C(=O)N3CCOCC3)o2)cs1`, for which the Ratio Ki in the experiment filed under Homo sapiens [1] worked out at 1000. Further, the figures for the Ki on Carbonic anhydrase 12, on Carbonic anhydrase 1 and on Carbonic anhydrase 2 were 9.2 nM, 0.09 nM and 0.03 nM, respectively.

Turning to `Cc1ccc(-c2cnc(C(=O)N3CCOCC3)o2)cc1S(N)(=O)=O`, the Ki on Carbonic anhydrase 9 worked out at 3.7 nM; at Carbonic anhydrase 12 it was 557 nM; on Carbonic anhydrase 1, 58.6 nM; at Carbonic anhydrase 2 it was 0.28 nM. Further, the Ratio Ki in the experiment filed under Homo sapiens [1] and in the experiment listed under Homo sapiens [2] was above 100000 in each case.

As for `NS(=O)(=O)c1cc(-c2cnc(C3CCC3)o2)cs1`, the inhibition constant (Ki) is 25.9 nM on Carbonic anhydrase 9, 6.6 nM on Carbonic anhydrase 12, 9 nM on Carbonic anhydrase 1 and 0.01 nM at Carbonic anhydrase 2. Moreover, in the experiment listed under Homo sapiens [1], the Ratio Ki was determined as 1000.
